The source of these data is ChEMBL document CHEMBL2040835, “Disubstituted Bis-THF Moieties as New P2 Ligands in Nonpeptidal HIV-1 Protease Inhibitors” (ACS Med Chem Lett, 2011).

SMILES strings stand for the structures.

Data set [1] has as its system Human immunodeficiency virus 1. Briefly: Antiviral activity against Human immunodeficiency virus 1 isolate M1 expressing protease L10I, M46I, I64V, I84V, L90M, I93L mutant infected in human MT4 cells. The note with it: Human immunodeficiency virus 1, isolate M1, MT4. The class given is functional, organism-based. In a few lines: (§1)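 Cell-based antiviral assay in MT4 cells infected with a multi-PI-resistant HIV-1 mutant carrying clinically observed primary protease mutations. EC50 determined, with all assays run in quadruplicate.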

Data set [2] concerns Human immunodeficiency virus 1. The data set is described as follows: Selectivity index, ratio of EC50 for Human immunodeficiency virus 1 isolate M3 expressing protease L10I, K20R, M36I, G48V, I62V, A71V, V82A, I93L mutant to EC50 for Human immunodeficiency virus 1 3B expressing wild-type protease. It is filed as functional. Summed up:
(§2)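 Fold change is the EC50 against the multi-PI-resistant mutant divided by the EC50 against wild-type HIV-1 IIIB. Both EC50s come from cell-based assays in MT4 cells run in quadruplicate.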

Data set [3] has as its system Human immunodeficiency virus 1. The data set is described as follows: Antiviral activity against Human immunodeficiency virus 1 3B expressing wild-type protease infected in human MT4 cells. It is filed as functional, organism-based. In a few lines: (§3)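 Cell-based antiviral assay in MT4 cells infected with wild-type HIV-1 IIIB, read as EC50. Run in quadruplicate. It was also repeated in the presence of 50% human serum as an indicator of plasma protein binding.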

For data set [4], the system named is Human immunodeficiency virus 1. Briefly: Antiviral activity against Human immunodeficiency virus 1 isolate M3 expressing protease L10I, K20R, M36I, G48V, I62V, A71V, V82A, I93L mutant infected in human MT4 cells. The class given is functional, organism-based. The note with it: Human immunodeficiency virus 1, isolate M3, MT4.
Data set [5] deals with Human immunodeficiency virus 1. Briefly: Selectivity index, ratio of EC50 for Human immunodeficiency virus 1 isolate M2 expressing protease L10I, I13V, M46I, I50V, L63P, L76V mutant to EC50 for Human immunodeficiency virus 1 3B expressing wild-type protease. It is filed as functional. In a few lines: as §2
For the next data set, the target named is Protease (Human immunodeficiency virus 1, UniProt Q9YQ12). Briefly: Inhibition of Human immunodeficiency virus 1 3B protease.
Protease, sequence (Q9YQ12 whole entry): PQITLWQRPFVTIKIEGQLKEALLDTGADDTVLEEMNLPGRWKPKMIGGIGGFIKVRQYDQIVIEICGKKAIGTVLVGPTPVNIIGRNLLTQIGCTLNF
Data set [6] concerns Human immunodeficiency virus 1. The data set is described as follows: Selectivity index, ratio of EC50 for Human immunodeficiency virus 1 isolate M1 expressing protease L10I, M46I, I64V, I84V, L90M, I93L mutant to EC50 for Human immunodeficiency virus 1 3B expressing wild-type protease. The class given is functional. In a few lines: as §2
For data set [7], the system named is Human immunodeficiency virus 1. The data set is described as follows: Antiviral activity against Human immunodeficiency virus 1 isolate M2 expressing protease L10I, I13V, M46I, I50V, L63P, L76V mutant infected in human MT4 cells. It is filed as functional, organism-based. Particulars: Human immunodeficiency virus 1, isolate M2, MT4. Summed up: as §1
In data set [8] the test system is Human immunodeficiency virus 1. Briefly: Antiviral activity against Human immunodeficiency virus 1 3B expressing wild-type protease infected in human MT4 cells in presence of 50% human serum. The class given is functional, organism-based. In a few lines:
as §3

Data set [9] can be described thus: Ratio of EC50 for Human immunodeficiency virus 1 3B expressing wild-type protease to IC50 for Human immunodeficiency virus 1 3B protease.
Data set [10] in a line: Selectivity index, ratio of CC50 for human MT4 cells to EC50 for Human immunodeficiency virus 1 3B. The class given is toxicity, cell-based. Summed up:
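Selectivity index is calculated as CC50 divided by EC50 against HIV-1 IIIB in the cell-based assay.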

Data set [11] can be described thus: Cytotoxicity against human MT4 cells. The class given is cell-based.

Turning to `CC(C)CN(C[C@@H](O)[C@H](Cc1ccccc1)NC(=O)O[C@H]1CO[C@H]2OC[C@H](O)[C@H]21)S(=O)(=O)c1ccc(N)cc1`, the EC50 in [1] was determined as 0.112 µM; in data set [3] it was 0.773 µM; in data set [4] it was 0.0404 µM; in data set [7], 0.205 µM; in [8], 0.814 µM. The “Ratio EC50” value was below 0.1 in data set [2], 0.3 in data set [5] and 0.1 in [6]. At Protease, this molecule had an IC50 of 0.0029 µM. Besides, in data set [9], the Ratio is 250.

With `COCCO[C@H]1CO[C@@H]2OC[C@H](OC(=O)N[C@@H](Cc3ccccc3)[C@H](O)CN(CC(C)C)S(=O)(=O)c3ccc(N)cc3)[C@@H]21`, the 50% effective concentration (EC50) in data set [1] turned out to be 0.0119 µM; in [3], 0.0155 µM; in [4], 0.0068 µM; in data set [7], 0.0714 µM; in data set [8], 0.037 µM. The “Ratio EC50” value in [2] is 0.4; in [5], 4.6; in data set [6], 0.8. The selectivity ratio in [10] was above 2000. In addition, on Protease, the IC50 came out at 0.0025 µM. This molecule gave a CC50 in data set [11] above 9.8 µM.

As a reminder, the EC50 is the concentration giving half of the maximal effect. A word on the IC50: it is the point on the concentration scale where inhibition reaches its midpoint. Higher therefore signals weaker potency in that assay. What is called CC50 is the concentration at which the toxic effect on the cells reaches its halfway point. A high value points to lower toxicity to the cells.
